Laboratory results: article PMC3106293 (Xenobiotica; the fate of foreign compounds in biological …, 2009)
Read-outs that look alike come from different tables or passages of the source.

Experiments:
[1] = test system: sulfotransferases (SULTs) in human intestine cytosol; experiment: Sulfation of flavonoids by human intestine cytosol; format: in vitro ADME; details: for Km at 30 min: male, human, human intestine cytosol, pH 6.2
Outline: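 Cytosol (50 μg) from a person was incubated in 50 mM sodium phosphate pH 6.2 with 5 mM pNPS, 20 μM PAPS and test compound at 1 μM up to 1000 μM (upper limit varying by compound). After 30 min at 37°C, the reaction was stopped with 0.25 M Tris pH 8.7 and read at 401 nm. Product formation was linear with time. Km came from a Michaelis–Menten fit; means ± SD of three determinations.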

hSULT1A1 [2] = biological target: T1, hSULT1A1 (Homo sapiens, UniProt P50225); experiment: Sulfation of flavonoids by recombinant hSULT1A1; format: in vitro ADME
hSULT1A1 [3] = biological target: T1, hSULT1A1; experiment: Inhibition of 2-naphthol sulfation by recombinant hSULT1A1; format: biochemical
Outline: (§1)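 Test compound was added in DMSO (1% v/v final). Labelled substrates: [14C]2-naphthol 0.1 mM for hSULT1A1, [3H]DHEA 2 μM for hSULT2A1, [3H]oestradiol 0.15 μM for hSULT1E1. Incubated 30 min at 37°C, stopped with Tris pH 8.7, chloroform-extracted twice, aqueous phase scintillation-counted. IC50 from Hill-slope fit; three determinations.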

[4] = test system: human intestine cytosol (SULT1A1 and SULT1A3); experiment: Inhibition of 2-naphthol sulfation by human intestine cytosol; format: biochemical; details: read-out: IC50, 2-Naphthol sulfation, Cytosol, substrate 100 μM 2-naphthol
Outline: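 Radioactive assay in 50 mM Tris (pH 6.2) with 20 μM PAPS and [14C]2-naphthol (0.1 mM final). Enzyme source: 100 μg intestine cytosol from a person. Test compound in DMSO (1% v/v final), 0.01–1000 μM. Incubated 30 min at 37°C, stopped with 0.25 M Tris (pH 8.7), extracted twice with chloroform, aqueous phase scintillation-counted. IC50 fitted with a Hill-slope equation; mean ± SD of three determinations.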

hSULT1A3 [5] = biological target: T2, hSULT1A3 (Homo sapiens, UniProt P0DMM9); experiment: Inhibition of dopamine sulfation by recombinant hSULT1A3; format: biochemical
hSULT1E1 = biological target: T3, hSULT1E1 (Homo sapiens, UniProt P49888); experiment: Inhibition of oestradiol sulfation by recombinant hSULT1E1; format: biochemical; details: for Inhibition of hSULT1E1-catalysed oestradiol sulfation (in words): substrate 0.15 μM oestradiol, concentration range 1–1000 μM
T3 sequence (P49888 1-294): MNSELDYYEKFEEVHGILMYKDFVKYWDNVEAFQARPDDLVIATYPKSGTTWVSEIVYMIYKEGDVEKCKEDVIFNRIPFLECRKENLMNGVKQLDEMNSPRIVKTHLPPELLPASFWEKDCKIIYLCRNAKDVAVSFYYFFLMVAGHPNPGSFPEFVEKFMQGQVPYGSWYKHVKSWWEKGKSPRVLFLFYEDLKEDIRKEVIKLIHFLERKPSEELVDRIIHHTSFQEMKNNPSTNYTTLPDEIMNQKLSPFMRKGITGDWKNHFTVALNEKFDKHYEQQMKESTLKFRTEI
Outline: as §1

hSULT1A1 [6] = biological target: T1, hSULT1A1; experiment: Inhibition of oestradiol sulfation by recombinant hSULT1A1; format: biochemical
[7] = test system: human intestine cytosolic SULTs; experiment: Inhibition of oestradiol sulfation by human intestine cytosol; format: biochemical; details: read-out: IC50, Oestradiol sulfation, Cytosol, substrate 0.15 μM oestradiol
Outline: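 [3H]oestradiol (0.15 μM final) sulfation by 100 μg intestine cytosol from a person. Buffer 50 mM Tris (pH 6.2) with 20 μM PAPS. Test compound in DMSO (1% v/v final), 0.01–1000 μM. Reaction 30 min at 37°C, quenched with 0.25 M Tris (pH 8.7), chloroform-extracted twice, aqueous phase counted by scintillation. IC50 from a Hill-slope fit; mean ± SD of three determinations.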

hSULT2A1 = biological target: T4, hSULT2A1 (Homo sapiens, UniProt Q06520); experiment: Inhibition of DHEA sulfation by recombinant hSULT2A1; format: biochemical; details: for Inhibition of hSULT2A1-catalysed DHEA sulfation (in words): substrate 2 μM DHEA, concentration range 1–1000 μM
T4 sequence (Q06520 1-285): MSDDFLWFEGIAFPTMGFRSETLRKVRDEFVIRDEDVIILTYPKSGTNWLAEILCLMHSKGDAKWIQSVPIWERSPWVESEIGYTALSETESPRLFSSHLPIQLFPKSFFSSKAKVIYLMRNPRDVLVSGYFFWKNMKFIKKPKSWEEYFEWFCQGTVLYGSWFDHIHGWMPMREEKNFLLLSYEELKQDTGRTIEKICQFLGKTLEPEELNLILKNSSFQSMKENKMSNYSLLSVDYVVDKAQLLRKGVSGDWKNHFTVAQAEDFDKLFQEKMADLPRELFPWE
Outline: as §1

hSULT1A3 [8] = biological target: T2, hSULT1A3; experiment: Sulfation of flavonoids by recombinant hSULT1A3
[9] = flavonoid as substrate, Michaelis–Menten equation (1), 1–1000 μM catechin, 1–1000 μM epicatechin, 1–128 μM hesperetin, 1–32 μM eriodictyol
[10] = flavonoid as substrate, substrate inhibition equation (2)
[11] = flavonoid as substrate, substrate inhibition equation (2), listed as catechin
[12] = substrate inhibition constant of flavonoid sulfation, equation (2)
[13] = flavonoid as substrate, substrate inhibition equation (2), listed as hesperetin

T2 sequence (P0DMM9 whole entry): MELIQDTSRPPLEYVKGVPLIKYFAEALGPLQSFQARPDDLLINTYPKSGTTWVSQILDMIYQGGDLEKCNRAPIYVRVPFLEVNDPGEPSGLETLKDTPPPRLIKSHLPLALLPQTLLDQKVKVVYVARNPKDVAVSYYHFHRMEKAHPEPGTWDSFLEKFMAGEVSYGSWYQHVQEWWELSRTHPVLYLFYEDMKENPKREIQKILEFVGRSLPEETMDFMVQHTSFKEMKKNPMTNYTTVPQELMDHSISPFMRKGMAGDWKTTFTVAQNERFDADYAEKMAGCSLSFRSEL
T1 sequence (P50225 whole entry): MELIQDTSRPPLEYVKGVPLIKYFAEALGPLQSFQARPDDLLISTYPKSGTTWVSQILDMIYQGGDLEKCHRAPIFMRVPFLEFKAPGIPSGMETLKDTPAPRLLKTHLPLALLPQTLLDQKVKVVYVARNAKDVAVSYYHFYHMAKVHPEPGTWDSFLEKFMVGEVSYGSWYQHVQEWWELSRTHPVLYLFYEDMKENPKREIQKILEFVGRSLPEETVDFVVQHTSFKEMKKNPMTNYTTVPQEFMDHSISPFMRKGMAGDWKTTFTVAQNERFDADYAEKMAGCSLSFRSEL

Compound | Vmax [1, 9] | Vmax (hSULT1A1 [2]; [10]) | IC50 [4] | IC50 [7] | Vmax (hSULT1A3 [8]; [10]) | Km at 30 min [1] | Ki (hSULT1A1 [2]) | IC50 (hSULT1A1 [3]) | IC50 (hSULT1A3 [5]) | Ki (hSULT1A3 [8]) | IC50 (hSULT1E1) | IC50 (hSULT2A1) | further results
Oc1cc(O)c2c(c1)OC(c1ccc(O)c(O)c1)C(O)C2 (single isomer, unassigned; (+)) [Catechin, (+)catechin] | 6.7 ± 0.02 nmol/mg/min | 187 ± 9.9 nmol/mg/min | 67.1 ± 6.3 µM | 10.1 ± 1.7 µM | 342 ± 8.2 nmol/mg/min |  |  |  |  |  |  |  | Km [1, 9]: 104 ± 7.3 µM; Km (hSULT1A1 [2]; [10]): 165 ± 8.1 µM; Vmax (hSULT1A1 [2]; [11]): 187 nmol/mg/min; Ki (hSULT1A1 [2]; [12]): 6.37 ± 0.22 µM; IC50 (hSULT1A1 [3]; read-out: IC50, 2-Naphthol sulfation, hSULT1A1, substrate 100 μM 2-naphthol): 8.4 ± 3.3 µM; IC50 (hSULT1A3 [5]; read-out: IC50, Dopamine sulfation by hSULT1A3, substrate 50 μM dopamine): 82.5 ± 31.5 µM; Inhibition of hSULT1E1-catalysed oestradiol sulfation (in words) (hSULT1E1; listed as (+)catechin): did not significantly inhibit; Inhibition of hSULT1E1-catalysed oestradiol sulfation (in words) (hSULT1E1; listed as catechin): not inhibited; IC50 (hSULT1A1 [6]; read-out: IC50, Oestradiol sulfation, hSULT1A1, substrate 0.15 μM oestradiol): 2.6 ± 0.4 µM; Inhibition of hSULT2A1-catalysed DHEA sulfation (in words) (hSULT2A1; listed as (+)Catechin): did not significantly inhibit; Inhibition of hSULT2A1-catalysed DHEA sulfation (in words) (hSULT2A1; listed as catechin): not inhibited; Km (hSULT1A3 [8]; [10]): 236 ± 5.6 µM; Vmax (hSULT1A3 [8]; [11]): 342 nmol/mg/min; Ki (hSULT1A3 [8]; [12]): 8 ± 0.29 µM
Oc1cc(O)c2c(c1)O[C@H](c1ccc(O)c(O)c1)[C@H](O)C2 [Epicatechin, (−)epicatechin] | 4.2 ± 0.2 nmol/mg/min | 188 nmol/mg/min | 157 ± 37.6 µM | 22.7 ± 5.6 µM | 442 nmol/mg/min | 149 ± 9.2 µM | 8.7 ± 3.07 µM | 42.5 ± 8.5 µM | 117 ± 12.9 µM | 9.5 ± 0.21 µM |  |  | Inhibition of hSULT1E1-catalysed oestradiol sulfation (in words) (hSULT1E1; listed as (−)epicatechin): did not significantly inhibit; Inhibition of hSULT1E1-catalysed oestradiol sulfation (in words) (hSULT1E1; listed as epicatechin): not inhibited; IC50 (hSULT1A1 [6]): 6.1 ± 1 µM; Inhibition of hSULT2A1-catalysed DHEA sulfation (in words) (hSULT2A1; listed as (−)epicatechin): did not significantly inhibit; Inhibition of hSULT2A1-catalysed DHEA sulfation (in words) (hSULT2A1; listed as epicatechin): not inhibited
O=C1C[C@@H](c2ccc(O)c(O)c2)Oc2cc(O)cc(O)c21 [Eriodictyol, eriodictyol] | 19.4 ± 2.4 nmol/mg/min | 98.6 nmol/mg/min | 28.9 ± 4.1 µM | 11.8 ± 2 µM | 269 nmol/mg/min | 220 ± 28 µM | 6.1 ± 0.14 µM | 15.2 ± 0.9 µM | 14.7 ± 8.9 µM | 4.6 ± 0.02 µM | 677 ± 120 µM | 139 ± 8.8 µM | 
COc1ccc([C@@H]2CC(=O)c3c(O)cc(O)cc3O2)cc1O [Hesperetin] | 8.9 ± 0.3 nmol/mg/min |  | 32.2 ± 3.6 µM | 3.6 ± 0.4 µM | 303 ± 5.8 nmol/mg/min | 66 ± 3.3 µM | 3.7 ± 0.11 µM | 23.4 ± 5.75 µM | 20.8 ± 8.1 µM | 4.2 ± 0.06 µM | 90.4 ± 11.5 µM | 152 ± 14.9 µM | Vmax (hSULT1A1 [2]; [13]): 92.7 nmol/mg/min; Vmax (hSULT1A3 [8]; [13]): 303 nmol/mg/min
